H69AR growth 86K: blocks growth of human H69AR lung tumor cells | H69AR lung tumor viability, ATP luminescence, 72 h; active compounds read low | viability, % at 10 µM | hit rate 6% among 85,000;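 active = viability at or below 40%; inactive = viability above 40%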;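 note: multidrug resistant small cell line overexpressing MRP-1 efflux transporter; 100% = mean luminescence of untreated control wells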
HUVEC inhibit: inhibitors of human endothelial cell proliferation | HUVEC proliferation, CellTiter-Glo luminescence, 72 h; active compounds read low | viability, % at 10 µM (by protocol) | hit rate 1.1% among 86,000 | AID 648;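 active = viability at or below 30%; inactive = viability above 30%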;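 note: 100% = median luminescence of DMSO-only cell control wells on each plate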
HCT116 bCat-KO: beta-catenin-lacking colon tumor cell growth suppression; HCT116 beta-catenin knockout viability, CellTiter-Glo, 60 h; active compounds read low; viability, % at 10 µM; hit rate 1.5% among 140,000;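 active = viability at or under a set limit, the compound median less 4 SD, cut at about 6% in these data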;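 note: 0% = Hyamine 1622 control at 20 µM and 100% = untreated cell control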
Fibroblast inh: blocks proliferation of human lung fibroblasts | LL 47 human lung fibroblast viability, ATP luminescence; active compounds read low | hit rate 1.1% among 85,000 | viability, % at 10 µM;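 active = viability at or below 50% in the single dose screen; inactive = viability above 50%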;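 note: compound exposure lasted 72 h before the ATP readout; 100% = median luminescence of untreated cell-only wells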
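Material: Human LL 47 lung fibroblast cells | Input: 1,150 cells/well | Buffer or medium: IMEM plus 15% FBS | Compound dosing: 0.1% DMSO in all compound wells | Times: Overnight cell rest, 72 h compound treatment at 37 °C | Signal: CellTiter-Glo luminescence measuring cellular ATP | Measure: % viability versus median cells-only luminescence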
PTEN del growth: growth suppressors of cells with PTEN tumor suppressor deletion; HCT116 PTEN-null viability, CellTiter-Glo, 60 h; active compounds read low; viability, % at 10 µM; hit rate 1.2% among 140,000; AID 827;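 active = viability at or below a set limit, 4 SD under the median of all tested compounds, cut at about 3.7% in these data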;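 note: PTEN knockout HCT116 line with beta catenin targeted HCT116 as companion control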
Starred values were filed as active, the others as inactive; x = no result given. This is one part of a sample in which hits are shown more often than they occur.

SMILES | H69AR growth 86K | HUVEC inhibit | HCT116 bCat-KO | Fibroblast inh | PTEN del growth
Cc1cccc(N=C2NN=C(c3c(C)[nH]c4ccccc34)CS2)c1 | x | x | 2.7* | x | 4
COc1ccc(OC)c(NC(=O)C2COc3ccccc3O2)c1 (stereo unspecified) | 69 | 87 | 96 | 102 | 95
Cc1ccc(-c2nnn(CC(=O)N(c3ccc(F)cc3)C(C(=O)NC3CCCC3)c3ccco3)n2)o1 (stereo unspecified) | 96 | 84 | 96 | 109 | 101
[O-][n+]1onc2c1CCc1nnccc1-2 | 63 | 105 | 65 | 101 | 80
O=c1c(F)cn(C2CCCO2)c(=O)n1Cc1c(Cl)cccc1Cl (stereo unspecified) | 28* | 88 | 84 | 91 | 89
Cc1ccc(OCc2n[nH]c(=S)n2C2CCCCC2)cc1 | 37* | 94 | 89 | 100 | 87
CCCCC(=O)NC(=S)Nc1c(C)cc(Br)cc1C | x | x | 101.8 | x | 104.6
COc1ccc(-c2noc(-c3ccccc3C(=O)Nc3cccnc3)n2)cc1 | 76 | 87 | 86 | 95 | 80
CC(=O)c1cc2c(cc1NS(=O)(=O)c1ccc3c(c1)OCCO3)OCO2 | 65 | 97 | 82 | 89 | 88
O=C(Nc1ccccc1)c1cccc(-c2nnc(-c3ccccc3)o2)c1 | 26* | 19* | 96 | 94 | 89
Clc1cccc(-c2nnc(-c3ccccc3)o2)c1 | x | x | 2.4* | x | 7
COCCCn1[nH]c2c3c(ccc2c1=O)C(=O)c1ccccc1C3=O | 86 | 6.8* | 28 | 87 | 28
O=C(Nc1ccc([N+](=O)[O-])cc1)Nc1nc(-c2ccc(Cl)s2)cs1 | x | x | 1.5* | x | 1.2*
Cc1ccc(-c2nnn(CC(=O)N(c3ccc(F)cc3)C(C(=O)NC(C)(C)C)c3ccco3)n2)o1 (stereo unspecified) | 32* | 77 | 84 | 100 | 79
CC(=O)Nc1ccc(NC(=O)C(C)OC(=O)C2(c3ccc(Cl)cc3)CCCC2)cc1 (stereo unspecified) | x | x | 82 | x | 75
CCCn1c(NC(=O)c2ccc(Cl)c(S(=O)(=O)N3CCCC3)c2)nc2ccccc21 | 10.0* | 41 | 8 | 56 | 9
Cc1cccc2c3nc4ccccc4nc3n(CCCN3C(=O)c4ccccc4C3=O)c12 | x | x | 102 | x | 109
CCCCCCn1c(CN2CCCCC2C)nc2c1c(=O)n(C)c(=O)n2C (stereo unspecified) | x | 97 | 6.0* | 86 | 10
O=C(Nc1cccc(-c2nnc(-c3ccccc3)o2)c1)c1ccco1 | 15* | 83 | x | 101 | x
Cc1cccc(N=C2NN=C(c3ccc4c(c3)OCCO4)CS2)c1 | 77 | 86 | 36 | 102 | 30
CC(C)(C)n1[nH]c2c3c(ccc2c1=O)C(=O)c1ccccc1C3=O | 60 | 3.3* | 7 | 59 | 8
O=C(Nc1cccc(-c2nnc(-c3ccccc3)o2)c1)C1CCCCC1 | 19* | 68 | 61 | 96 | 23
COC(=O)COc1ccc(S(=O)(=O)Nc2ccc3c(c2)OCCO3)cc1Cl | 83 | 28* | 99 | 24* | 103
CCOC(=O)C1CCCN(CCC(=O)Nc2ccc(C)cc2)C1 (stereo unspecified) | 90 | 98 | 92 | 98 | 108
CCSc1nc2ccccc2n1C(=O)/C=C\c1ccc(OC)c(OC)c1 | x | x | 1.7* | x | 6
SMILES | H69AR growth 86K | HUVEC inhibit | HCT116 bCat-KO | Fibroblast inh | PTEN del growth
Cc1ccc(-c2nnc(N3CCN(C(=O)c4ccco4)CC3)c3ccccc23)cc1 | 54 | 80 | 53 | 84 | 49
COC(=O)/C(=C\Nc1ccc(OC)cc1)NC(=O)c1ccc(Cl)cc1Cl | 36* | 75 | 65 | 88 | 77
Cc1ccc2c(c1)c1c3n2CCCN(Cc2ccccc2)C3CCC1 (stereo unspecified) | 36* | 82 | 78 | 86 | 76
COc1ccc(C(=O)OCC(=O)c2cc(OC)ccc2OC)c(OC)c1 | 92 | 103 | 0.6* | 104 | 0.8*
COc1ccc(N2C3=C(CC4=C2CC(C)(C)CC4=O)C(=O)CC(C)(C)C3)cc1 | 89 | 10* | 1.1* | 6.0* | 1.1*
Cc1cccc(OCc2n[nH]c(=S)n2C2CCCCC2)c1 | 22* | 64 | 82 | 84 | 77
Cc1ccc2c(c1)c(=O)c1c3n2CCN(C(=O)CCl)C3CC1 (stereo unspecified) | 1.5* | 8.9* | 92 | 2.0* | 93
O=C(NC1CCCC1)c1cnn2c(C(F)(F)F)cc(-c3ccco3)nc12 | 33* | 85 | 68 | 78 | 62
CCSc1nc2ccccc2n1CC(N)=O | 84 | 94 | 96 | 101 | 90
O=C(CCc1ccccc1)Nc1ccc2c(c1)OCCO2 | 86 | 90 | 98 | 95 | 102
Cn1c(N/N=C2\CCCc3ccccc32)nc2c1c(=O)n(Cc1ccc(F)cc1)c(=O)n2C | x | x | 1.2* | x | 1.2*
O=S1(=O)C=C(Sc2nnc(-c3ccccc3)o2)c2ccccc21 | 0.3* | 10.7* | 1.2* | x | 0.9*
CN1CCN(C(=O)c2cc3nc(-c4ccccc4)cc(-c4ccccc4)n3n2)CC1 | 48 | 47 | 78 | 87 | 88
Cc1nc2c(-c3ccccc3)c(C)nn2c(C)c1CCC(=O)NCc1ccco1 | 66 | 93 | 95 | 93 | 103
CCCCCCn1c(N2CCN(c3ccccc3)CC2)nc2c1c(=O)n(C)c(=O)n2C | 69 | 23* | 45 | 90 | 38
Cc1ccc2c(c1)c1c3n2CCN(C(=O)Cn2c(-c4ccccc4)noc2=O)C3CCC1 (stereo unspecified) | 86 | 92 | 69 | 97 | 60
O=[N+]([O-])c1ccc(O)c2ncccc12 | x | x | 4.1* | x | 4
CCCn1c(N2CCC(Cc3ccccc3)CC2)nc2c1c(=O)[nH]c(=O)n2C | 41 | 77 | 66 | 90 | 61
O=C(c1ccccc1)c1ccc2nc(N3CCN(C(=O)c4ccco4)CC3)c3nncn3c2c1 | 18* | 70 | 53 | 89 | 42
S=c1[nH]nc(COc2ccc(Cl)cc2)n1C1CCCCC1 | 64 | 89 | 90 | 88 | 90
Cc1cc(-c2csc(NC(=O)c3ccc(C#N)cc3)n2)c(C)n1Cc1ccccc1 | x | x | 81 | x | 82
COc1ccccc1N1CCN(C(=O)COc2ccc(Cl)cc2Br)CC1 | 17* | 68 | 82 | 97 | 69
CN1CCN(c2ccc(Cl)cc2NC(=O)c2cccc(S(=O)(=O)N(C)C)c2)CC1 | 26* | 57 | 69 | 84 | 75
N#Cc1ccc(C(=O)Nc2cccc3ncccc23)c(F)c1 | x | x | 90 | x | 92
CCN(C(=S)Nc1ccc(Oc2ccccc2)cc1)c1ccccc1 | x | x | 86 | x | 93
SMILES | H69AR growth 86K | HUVEC inhibit | HCT116 bCat-KO | Fibroblast inh | PTEN del growth
O=C(Nc1ccc2nc(-c3ccco3)[nH]c2c1)c1cccs1 | 40* | 94 | 87 | 91 | 78
CC(NC(=O)Cn1ncc(Cl)c(Cl)c1=O)C12CC3CC(CC(C3)C1)C2 (stereo unspecified) | x | x | 1.2* | x | 1.4*
O=C(Nc1nnc(-c2ccccc2)s1)c1cc(S(=O)(=O)N2CCOCC2)c(Cl)cc1Cl | 10.0* | 47 | 35 | 93 | 65
O=C(Nc1ccc2nc(-c3cccnc3)[nH]c2c1)c1ccco1 | 73 | 114 | 103 | 98 | 103
CC(OC(=O)c1ccc([N+](=O)[O-])s1)C(=O)Nc1ncc(Cl)cc1Cl (stereo unspecified) | x | x | 82 | x | 91
CCN(CC)c1ccc(NC(=O)CSc2nc3ccccc3c(=O)n2-c2cc(S(=O)(=O)N(C)C)ccc2C)cc1 | x | x | 90 | x | 100
Cc1nn2c(N3CCN(C(=O)c4ccco4)CC3)cc(C(C)(C)C)nc2c1-c1ccc(Cl)cc1 | x | x | 79 | x | 67
O=C(NC1CC1)C1CCN(c2ncnc3c2sc2cccc(F)c23)CC1 | x | x | 70 | x | 78
